# Source: PubChem
# Most compounds without a hit are left out; they make up all but 1.6% or so of the library.
# Beta2AR agonist = activates human beta-2 adrenergic receptor causing internalization. P07550. Am2.2-beta2AR cells, FAP receptor internalization, flow cytometry. response, % (concentration not given with the values). actives 0.43% (n = 340,000). AID 504454;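 active means response above a set limit, near 3 SD of response in nonfluorescent compounds, cut at about 42% in these data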
# TLR9-MyD88 block = TLR9-MyD88 interaction inhibition | CHO BLA complementation TLR9-MyD88, CCF4 FRET ratio | inhibition, % at 4.98 µM | actives 0.21% (n = 340,000);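 active means inhibition above the mean over all tested compounds plus 3 SD, cut at about 21% in these data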;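 further: 0% = DMSO only wells and 100% = clavulanate BLA inhibitor control wells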
# TLR4-MyD88 BLA = TLR4-MyD88 interaction inhibition in cells; O00206+Q99836; inhibition, % at 8.4 µM; HeLa CL3-4 TLR4/MyD88 BLA complementation, FRET ratio; actives 0.18% (n = 200,000); in the data active means inhibition above about 25%;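 further: 0% = vehicle and 100% = reference inhibitor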
# NOD2-RIPK2 inh = inhibitors of human NOD2-RIPK2 interaction; O43353; inhibition, % at 4.98 µM; actives 0.38% (n = 360,000); CHO BLA complementation NOD2-RIPK2, CCF4 ratio; in the data active means inhibition above about 21%;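 further: 0% = vehicle only and 100% = reference blocker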
# ABHD5-PLIN5 inh = ABHD5-PLIN5 protein interaction inhibition. Q00G26+Q8WTS1. Split G. princeps luciferase complementation, luminescence, 4 h. inhibition, % at 4 µM. actives 0.78% (n = 360,000);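 active means inhibition above the mean inhibition across every tested compound plus 3 SD, cut at about 22% in these data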;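 further: 0% = DMSO only wells and the 100% control is not disclosed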
# Target sequence (Q00G26 whole entry, looked up): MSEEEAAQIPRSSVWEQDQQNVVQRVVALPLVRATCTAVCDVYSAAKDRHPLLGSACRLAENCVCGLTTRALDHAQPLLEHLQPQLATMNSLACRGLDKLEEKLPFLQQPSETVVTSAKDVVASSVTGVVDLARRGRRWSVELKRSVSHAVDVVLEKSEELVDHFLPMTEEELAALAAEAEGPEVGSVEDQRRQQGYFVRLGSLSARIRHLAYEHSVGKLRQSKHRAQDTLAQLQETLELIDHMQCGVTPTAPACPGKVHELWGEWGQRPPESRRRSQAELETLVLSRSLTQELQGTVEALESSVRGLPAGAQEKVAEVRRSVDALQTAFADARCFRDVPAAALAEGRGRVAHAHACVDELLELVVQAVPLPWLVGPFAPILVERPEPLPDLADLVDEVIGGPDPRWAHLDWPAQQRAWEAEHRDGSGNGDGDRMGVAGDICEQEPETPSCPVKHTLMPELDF
# Target sequence (Q8WTS1 whole entry, looked up): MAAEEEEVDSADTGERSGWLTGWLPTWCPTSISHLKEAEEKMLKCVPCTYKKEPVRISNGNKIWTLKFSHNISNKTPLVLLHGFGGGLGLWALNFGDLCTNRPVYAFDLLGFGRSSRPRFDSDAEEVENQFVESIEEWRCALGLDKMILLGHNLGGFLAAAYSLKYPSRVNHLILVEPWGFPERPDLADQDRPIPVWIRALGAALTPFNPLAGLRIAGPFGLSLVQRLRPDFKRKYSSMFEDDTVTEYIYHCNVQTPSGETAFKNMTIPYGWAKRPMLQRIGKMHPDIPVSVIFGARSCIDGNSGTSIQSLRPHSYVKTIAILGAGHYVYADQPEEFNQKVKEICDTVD
# Dynein cargo inh = blocks dynein driven cargo transport along microtubules | 3617.4 mouse cells, GR-EGFP nuclear translocation imaging; test concentration mostly 20 µM; stimulated with dexamethasone, 1 µM; hits give low values | z-score, hits read low | actives 0.47% (n = 220,000);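 active means plate z-score of nuclear minus cytoplasmic receptor signal below a set negative limit, without overly bright fluorescence or cell loss, cut at about -3.5 in these data, passing the limit was not always enough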;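 further: z-score of nuclear minus cytoplasmic ring GR-EGFP intensity difference per well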
#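 medium = tetracycline-free induction medium containing charcoal-stripped FBS | also added = 1.0 µM final dexamethasone stimulus | schedule = 48 h induction, 1 h compound, 30 min dex at 37 °C | technique = fixed, Hoechst-stained cells imaged at 10x for EGFP | measure = GR-EGFP nuclear translocation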
# Beta2AR ag CP1 = activates human beta-2 adrenergic receptor | actives 25% (n = 1,100) | percent response (surface receptor), % at 10 µM | shares compounds with Beta2AR agonist | Am2.2-beta2AR cells, FAP surface receptor, flow cytometry; hits give low values;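 active means surface receptor percent response at or below 58%, roughly 3 SD from nonfluorescent compounds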
# FAP fluor counter = counter-screen for beta-2AR agonists: fluorescence in Am2.2 cells. AID 588765. calls only at 10 µM. FAP fluorogen flow cytometry, fluorescence counterscreen; hits give low values. shares compounds with Beta2AR agonist. 1,100 tested, under 10 active;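 active means percent response below a set limit in fluorescence channel 1 and below 50% in channel 8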
# TLR9-MyD88 cf = TLR9-MyD88 interaction inhibition, confirmation | shares compounds with TLR9-MyD88 block | CHO TLR9/MyD88 BLA complementation, CCF4 FRET ratio | inhibition, % at 4.98 µM | actives 51% (n = 680);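 active means mean inhibition across three repeats above about 21% taken from the earlier screen, limit read from the data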;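 further: blue over green emission ratio reports constitutive TLR9 MyD88 association via BLA complementation; 0% = DMSO vehicle wells and 100% = clavulanate BLA inhibitor wells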
# BLA nonselective = non-selective beta-lactamase inhibitors in TLR9-MyD88 counter-screen | shares compounds with TLR9-MyD88 block | CHO-BLA cells, CCF4 FRET ratio, BLA reporter | inhibition, % at 4.98 µM | actives 7% (n = 680);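 active means mean inhibition above a 50% cutoff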;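 further: counterscreen of TLR9-MyD88 hits on CMV-driven BLA in CHO-K1 cells; 0% = DMSO alone and 100% = clavulanate blocking BLA; higher means less blue over green ratio so more BLA blockade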
# TLR9 CHO tox = CHO cell toxicity counter-screen for TLR9-MyD88 inhibitors; shares compounds with TLR9-MyD88 block; TLR9-MyD88 CHO cells cytotoxicity, luminescence; inhibition, % at 4.98 µM; actives 39% (n = 680); in the data active means inhibition above about 11%
# ABHD5 PLIN5 conf = ABHD5-PLIN5 interaction inhibition, confirmed; AID 651612; shares compounds with ABHD5-PLIN5 inh; inhibition, % at 4 µM; biochemical ABHD5-PLIN5 interaction, luminescence; actives 67% (n = 2,200); in the data active means inhibition above about 23%;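 further: 0% = DMSO vehicle wells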
# HNF4 counter = HNF4 split-luciferase signal hit, counter-screen. shares compounds with ABHD5-PLIN5 inh. HNF4 dimerization, luminescence, biochemical. inhibition, % at 4 µM. actives 77% (n = 2,200). AID 651674;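 active means mean inhibition across replicate wells exceeding the computed hit threshold, cut at about 13% in these data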;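 further: light from luciferase halves that rejoin when HNF4 fusion proteins dimerize; 0% = DMSO only wells and the 100% control is not given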
# An asterisk follows results filed as active; i = inactive; / = no result shown.
SMILES,Beta2AR agonist,TLR9-MyD88 block,TLR4-MyD88 BLA,NOD2-RIPK2 inh,ABHD5-PLIN5 inh,Dynein cargo inh,Beta2AR ag CP1,FAP fluor counter,others
CC1=NOC(=O)/C1=C\c1ccc(-c2ccc(Br)cc2C(=O)O)o1,2,3,5,-4,7,0.26,/,/,
CC(NC(=O)C1CCCN1S(=O)(=O)c1cccc2cccnc12)c1ccccc1 (configuration not stated),56*,0,-3,-8,8,0.31,106,i,
Cc1ccc(NC(=O)c2ncn(CCCNCCCc3ccccc3)n2)cc1C,42*,2,/,6,8,/,130,i,
COc1ccc(C2/C=C\CN(C(=O)c3ccc(C)cc3)CC(=O)N2Cc2ccc(F)cc2)cc1 (configuration not stated),9,2,/,9,-1,-0.034,102,i,
N#Cc1ccc(C(=O)N2CCN(C(=O)C3CCCO3)CC2)cc1 (configuration not stated),2,-15,/,-10,-6,/,/,/,
Cc1ccc2nc(N(CCCN(C)C)C(=O)c3ccc(Br)s3)sc2c1,54*,-7,7,3,30*,0.54,96,i,ABHD5 PLIN5 conf=13;HNF4 counter=2
O=C(C[n+]1cccc(NC(=O)c2ccccc2)c1)c1ccc(NC(=O)c2ccccc2)cc1,72*,-11,1,-9,24*,-0.95,47*,i,ABHD5 PLIN5 conf=14;HNF4 counter=-2
CN(C(=O)c1ccc(NC(=O)Cc2cccc(NC(=O)C3CCN(C(=O)C4CCCCC4)CC3)c2)cc1)C1CC1,-4,-8,/,-4,3,/,115,i,
O=C(COc1ccc(S(=O)(=O)N2CCCCC2)cc1)Nc1ccccc1F,-2,-2,/,-16,-5,/,104,i,
CCOc1cc(/C=C2\CN(C)C/C(=C\c3ccc(O)c(OCC)c3)C2=O)ccc1O,46*,-1,/,7,78*,/,73,i,ABHD5 PLIN5 conf=97*;HNF4 counter=88*
CC1CC2(CCCCC2)Nc2ccc3ccccc3c21 (configuration not stated),5,-3,-8,-5,-7,0.47,/,/,
Cc1[nH]c2ccccc2c1/C=N/NC(=O)c1ccccc1,-1,3,/,4,0,/,/,/,
c1ccc(NC2=NCCCCS2)cc1,3,-6,-10,5,-5,0.34,/,/,
O=C(CCl)Nc1ccc(S(=O)(=O)NC2=NCCCCC2)cc1,5,-4,/,3,2,/,/,/,
CCOc1cc(C#N)ccc1OCC(=O)N1CCN(C(=O)c2cccs2)CC1,0,-5,/,-13,-5,/,/,/,
COc1ccc(S(=O)(=O)N(CCc2ccccc2)CC(=O)O)cc1,51*,-10,1,3,-1,0.57,102,i,
Cc1cccc(NC(=O)CNC(=O)CN2C(=O)NC(C)(CCC(C)C)C2=O)c1C (configuration not stated),9,-3,/,-6,0,/,/,/,
OCCN1CCN(CC(O)COc2ccc(C34CC5CC(CC(C5)C3)C4)cc2)CC1 (configuration not stated),61*,22*,-4,5,36*,6.4,109,i,TLR9-MyD88 cf=5;BLA nonselective=5;TLR9 CHO tox=40*;ABHD5 PLIN5 conf=15;HNF4 counter=5
CCCCCCCCCCOC(=O)Cn1c(COc2ccccc2C)[n+](C)c2ccccc21,68*,14,/,22*,24*,/,105,i,ABHD5 PLIN5 conf=9;HNF4 counter=9
O=C(COC(=O)/C=C/c1cccc(Cl)c1)NC1CC1,1,12,/,-5,3,/,/,/,
COc1ccc2cc(C3=CCCCC3)ncc2c1,-5,-6,/,1,16,/,/,/,
Cn1c(O)c(/C=N/NC(=O)c2cc3ccccc3cc2O)c2ccccc21,0,31*,/,17,-4,/,/,/,TLR9-MyD88 cf=23*;BLA nonselective=16;TLR9 CHO tox=25*
CCOC(=O)c1ccc(N=c2sc(C(=O)OC)cc(=O)n2-c2ccc(C(=O)OCC)cc2)cc1,48*,-4,2,0,34*,-3.3,50*,i,ABHD5 PLIN5 conf=92*;HNF4 counter=88*
COc1ccc(-c2csc(C(O)c3ccccc3)n2)cn1 (configuration not stated),/,/,/,-3,-5,/,/,/,
COC(=O)C[C@@H]1CC[C@H](NC(=O)c2ccc3c(c2)OCO3)[C@@H](CO)O1,/,/,/,-8,1,/,/,/,
SMILES,Beta2AR agonist,TLR9-MyD88 block,TLR4-MyD88 BLA,NOD2-RIPK2 inh,ABHD5-PLIN5 inh,Dynein cargo inh,Beta2AR ag CP1,FAP fluor counter,others
COc1ccc([C@H]2/C=C\CN(C(=O)c3ccccc3)[C@@H](C)C(=O)N2Cc2ccc(F)cc2)cc1,3,-7,/,3,-6,/,111,i,
O=C(NCc1ccco1)c1cccc2c1C(=O)c1ccc(N3CCC(Cc4ccccc4)CC3)cc1S2(=O)=O,-26,27*,/,32*,-6,/,/,/,TLR9-MyD88 cf=37*;BLA nonselective=39;TLR9 CHO tox=6
Cn1nnnc1Sc1ncnc2scc(-c3cc4ccccc4o3)c12,53*,14,/,13,29*,/,57*,i,ABHD5 PLIN5 conf=71*;HNF4 counter=77*
O=C(OCc1cnc(Cl)s1)c1ccccc1Cl,11,-2,-15,5,-2,-0.72,/,/,
COc1ccc(CSc2ccc(-c3nc4ccccn4c3NCc3ccccc3)cc2OC)cc1,75*,-2,/,2,2,/,63,i,
COCCCN1C(=O)C(CC(=O)NCCc2ccccn2)CC(C(=O)N2CCCCCC2)=C1C (configuration not stated),/,/,/,-9,2,/,/,/,
COc1ccc(N(C(=O)c2snc(C(N)=O)c2N)C(C(=O)NC2CCCC2)c2ccco2)c(OC)c1 (configuration not stated),70*,0,/,-6,4,/,116,i,
Cc1nc2c(o1)C(=O)c1ccccc1C2=Nc1ccccc1,-1,10,/,3,-8,/,/,/,
